Results taken from ChEMBL document CHEMBL1123681, “Molecular modification of anticholinergics as probes for muscarinic receptors. 2. Amino esters of alpha-methyltropic acid” (J Med Chem, 1987).
Blank lines part the entries; values can stand above or below the compound they belong to.

Tests used:
Cavia porcellus [1] = organism: Cavia porcellus; experiment: Antispasmodic activity was determined from isolated guinea pig ileum preparation
Rattus norvegicus [2] = organism: Rattus norvegicus; experiment: Antispasmodic activity was calculated as molar concentration of antagonist that inhibited 50% of a standard contraction response from isolated rat ileum preparation; format: functional; settings: read-out: ID50 (the source's name)
Rattus norvegicus [3] = organism: Rattus norvegicus; experiment: Relative potency with respect to (+/-)-3-Hydroxy-2-methyl-2-phenyl-propionic acid 2-diethylamino-ethyl ester in isolated rat ileum preparation; format: functional
Rattus norvegicus [4] = organism: Rattus norvegicus; experiment: Antispasmodic activity was calculated according to Ariens and van Rossum from isolated rat ileum preparations; format: functional; settings: read-out: pA2 (converted)
Procedure, shortened: (§1)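 Ileum from overnight-fasted rats killed by cervical dislocation, suspended in aerated Tyrode solution and recorded via force-displacement transducer. Contractions measured across increasing ACh concentrations, then ACh responses with antagonist present. pA2 derived by the Ariens–van Rossum method as the mean from linear regression of two or more experiments at four or more dose levels. ID50 is the molar antagonist concentration inhibiting 50% of a standard contraction.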

Rattus norvegicus [5] = organism: Rattus norvegicus; experiment: Antispasmodic activity calculated as ability of compound to block ACh-induced contractions of the ileum and expressed as pA2; format: functional, organism-based; settings: for Kb: Rattus norvegicus, Ileum, read-out: pA2 (converted); procedure, shortened: as §1
Cavia porcellus [6] = organism: Cavia porcellus; experiment: Ability to inhibit 50% standard contraction response of the guinea pig ileal tissue was measured with increasing concentrations of Acetylcholine (ACh) in the tissue bath; format: functional
Rattus norvegicus [7] = organism: Rattus norvegicus; experiment: (§2) Antispasmodic activity was measured as uM); format: functional
Rattus norvegicus [8] = organism: Rattus norvegicus; experiment: as §2; format: functional; remark: listed apart in the source
Rattus norvegicus [9] = organism: Rattus norvegicus; experiment: as §2; format: functional; remark: listed apart in the source
ileum (Cavia porcellus) = experiment: Antispasmodic activity was calculated as molar concentration of antagonist that inhibited 50% of a standard contraction response from isolated guinea pig ileum preparation; settings: read-out: ID50 (the source's name)
Rattus norvegicus [10] = organism: Rattus norvegicus; experiment: Antispasmodic activity was measured as percent reduction in rat ileum contraction against 300 ug/mL barium chloride 3 ug/mL (6.4X 10E-6 uM); format: functional
Procedure, shortened: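 Rat ileum strips in a tissue bath were contracted with a standard BaCl2 dose (300 μg/mL), chosen from a preliminary dose-response, then washed back to baseline. Test compound was added and equilibrated for 10 min. Without washout, the same BaCl2 dose was given again. Percent inhibition was taken from the contraction before versus after compound.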

Rattus norvegicus [11] = organism: Rattus norvegicus; experiment: Antispasmodic activity was measured as percent reduction in rat ileum contraction against 300 ug/mL barium chloride 0.5 ug/mL (1.5 X 10E-6 uM); format: functional
Procedure, shortened: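 Ileum strips from overnight-fasted rats killed by cervical dislocation, held in a tissue bath with force-displacement transducer recording. BaCl2 at 300 µg/mL, a standard dose set by a preliminary dose-response study, induced contraction; tissue washed back to baseline. Test agent equilibrated 10 min, then the same BaCl2 dose was added without washout. Percent inhibition was taken from contraction before versus after agent.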

Cavia porcellus [12] = organism: Cavia porcellus; experiment: Ability to inhibit 50% standard contraction response of the guinea pig ileal tissue was measured with increasing concentrations of Acetylcholine (ACh) in the tissue bath

Compound: CCN(CC)CCOC(=O)C(C)(CO)c1ccccc1.Cl (single isomer, unassigned; (-))
Log K (Cavia porcellus [1]): 7.996
IC50 (Rattus norvegicus [2]): 16.3 nM
Relative potency (Rattus norvegicus [3]): 19.26
Kb (Rattus norvegicus [4]): 16.2 nM

Compound: CCN(CC)CCOC(=O)C(C)(CF)c1ccccc1.Cl (stereo unspecified)
ID50 (Cavia porcellus [6]): 411 nM
IC50 (Rattus norvegicus [2]; Rattus norvegicus, Ileum): 301 nM
Inhibition (Rattus norvegicus [7]): 24%
Inhibition (Rattus norvegicus [8]): 35.7%
Inhibition (Rattus norvegicus [9]): 15.7%
Relative potency (Rattus norvegicus [3]): 1.04
Kb (Rattus norvegicus [5]): 302 nM

Compound: CCN(CC)CCOC(=O)C(C)(CO)c1ccccc1.Cl (racemic)
ID50 (Cavia porcellus [6]): 483 nM
IC50 (Rattus norvegicus [2]): 314 nM
pA2 (Rattus norvegicus [5]): 6.5

Compound: CCN(CC)CCOC(=O)C(C)(CBr)c1ccccc1.Cl (stereo unspecified)
IC50 (Rattus norvegicus [2]; Rattus norvegicus, Ileum): 127 nM
Relative potency (Rattus norvegicus [3]): 2.47
Kb (Rattus norvegicus [5]): 126 nM

Compound: CCN(CC)CCOC(=O)C(C)(CI)c1ccccc1.Cl (stereo unspecified)
IC50 (Rattus norvegicus [2]; Rattus norvegicus, Ileum): 38.7 nM
Relative potency (Rattus norvegicus [3]): 8.11
Kb (Rattus norvegicus [5]): 38.9 nM

Compound: CN1[C@@H]2CC[C@H]1C[C@@H](OC(=O)C(CO)c1ccccc1)C2 (stereo partly specified) [ATROPINE]
Inhibition (Rattus norvegicus [11]): 5.9%

Further lines, with some results ahead:

IC50 (Rattus norvegicus [2]): 172 nM
Compound: CCN(CC)CCOC(=O)C(C)(COS(=O)(=O)c1ccc(C)cc1)c1ccccc1.Cl (stereo in doubt; 2b)
Relative potency (Rattus norvegicus [3]): 1.83
pA2 (Rattus norvegicus [5]): 6.77

IC50 (ileum (Cavia porcellus)): 394 nM
Compound: CCN(CC)CCOC(=O)C(C)(COC(C)=O)c1ccccc1.Cl (stereo unspecified)
Relative potency (Rattus norvegicus [3]): 0.8

Log K (Cavia porcellus [1]): 6.13
IC50 (Rattus norvegicus [2]): 1140 nM
Compound: CCN(CC)CCOC(=O)C(C)(CO)c1ccccc1.Cl (single isomer, unassigned; (+))
Relative potency (Rattus norvegicus [3]): 0.27
pA2 (Rattus norvegicus [5]): 5.94

IC50 (Rattus norvegicus [2]): 38.9 nM
Compound: CCN(CC)CCOC(=O)C(C)(COS(=O)(=O)c1ccc(C)cc1)c1ccccc1.Cl (racemic)
Inhibition (Rattus norvegicus [10]): 33%
Relative potency (Rattus norvegicus [3]): 8.07
pA2 (Rattus norvegicus [5]): 7.41

IC50 (Rattus norvegicus [2]): 31 nM
Compound: CCN(CC)CCOC(=O)C(C)(COS(=O)(=O)c1ccc(C)cc1)c1ccccc1.Cl (stereo in doubt; 2a)
Relative potency (Rattus norvegicus [3]): 10.13
pA2 (Rattus norvegicus [5]): 7.51

IC50 (Rattus norvegicus [2]; Rattus norvegicus, Ileum): 554 nM
Compound: CCN(CC)CCOC(=O)C(C)(CCl)c1ccccc1.Cl (stereo unspecified)
Relative potency (Rattus norvegicus [3]): 0.57
Kb (Rattus norvegicus [5]): 550 nM
ID50 (Cavia porcellus [12]): 1170 nM
